Series [1] has as its system HeLa. The series is described as follows: The compound was tested in vitro for antitumor activity(50% inhibition of tumor cell growth) against HeLa human cell lines after 144 hr. The note with it: read-out: ID50 (the source's name). The format is functional. In outline:
(§1)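 5 × 10^5 exponentially growing cells exposed to varying drug concentrations for 144 h, then counted with a Coulter counter. ID50 is the drug concentration in culture medium giving 50% inhibition of cell growth versus untreated controls.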

In series [2] the test system is KB. Briefly: The compound was tested in vitro for antitumor activity(50% inhibition of tumor cell growth) against KB human cell lines after 144 hr. The format is functional. The settings on record: read-out: ID50 (the source's name). In outline: as §1
Series [3] concerns KB. The series is described as follows: The compound was tested in vitro for antitumor activity(50% inhibition of tumor cell growth) against KB human cell lines after 72 hr. The series is classed as functional. The settings on record: read-out: ID50 (the source's name). In outline:
(§2)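 5 × 10^5 exponentially growing human tumour cells were exposed to a range of drug concentrations for the stated time (72 or 144 h), then counted on a Coulter counter. ID50 is the concentration in the culture medium giving 50% inhibition of cell growth relative to untreated controls.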

The test system of series [4] is L1210. The series is described as follows: (§3) The compound was tested in vitro for antitumor activity(50% inhibition of tumor cell growth) against the L1210 murine cell lines after 72 hours. The format is functional. The note with it: Mus musculus, L1210, 72 h; read-out: ID50 (the source's name). Summed up: (§4)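 Suspension cultures were grown in 1640 medium with 10% fetal calf serum, 20 µM 2-mercaptoethanol, […] and antibiotics at 37 °C in 5% CO2. 5×10^5 exponentially growing cells were exposed to varying drug concentrations for 72 h, then counted with a Coulter counter. ID50 is the concentration giving 50% growth inhibition versus untreated controls.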

Series [5] is filed under the species Mus musculus. Briefly: (§5) The compound was tested in vitro for antitumor activity(50% inhibition of tumor cell growth) against the P388/doxorubicin resistant murine cell lines after 72 hours. The format is functional. The note with it: P388, 72 h, read-out: ID50 (the source's name). In outline:
as §4

Series [6] has as its system P388. The series is described as follows: (§6) The compound was tested in vitro for antitumor activity(50% inhibition of tumor cell growth) against the P388 murine cell lines after 72 hours. The format is functional. The note with it: Mus musculus, P388, 72 h; read-out: ID50 (the source's name). Summed up:
as §4

The test system of series [7] is HeLa. The series is described as follows: The compound was tested in vitro for antitumor activity(50% inhibition of tumor cell growth) against HeLa human cell lines after 72 hr. The series is classed as functional. The note with it: read-out: ID50 (the source's name). Summed up:
as §2

Series [8] relates to L1210. The series is described as §3. The series is classed as functional. The note with it: Mus musculus, L1210, 72 h; read-out: ID50 (the source's name). In outline:
(§7)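 Murine leukemia cells (P388, the doxorubicin-resistant subline P388/DX, or L1210) were grown as suspension cultures in 1640 medium with 10% fetal calf serum, 20 µM 2-mercaptoethanol, […] and antibiotics, at 37 °C in humidified 5% CO2. 5 × 10^5 exponentially growing cells were exposed to a range of drug concentrations for 72 h, then Coulter-counted. ID50 is the concentration giving 50% growth inhibition versus untreated controls.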
This is another data set of the same source.

For series [9], the species on record is Mus musculus. Described as §5. The format is functional. The settings on record: P388, 72 h, read-out: ID50 (the source's name). Summed up:
as §7
This is another data set of the same source.

Series [10] has as its system P388. The series is described as §6. The format is functional. The note with it: Mus musculus, P388, 72 h; read-out: ID50 (the source's name). Summed up: as §7
This is another data set of the same source.

Series [11] relates to L1210. Briefly: Antitumor activity against leukemia L1210 cells at 12.5 mg/kg/day expressed as mean survival of treated mice (T) to untreated (C) was reported. The series is classed as functional, Mus musculus.
The test system of series [12] is L1210. Briefly: Antitumor activity against leukemia L1210 cells at 25.0 mg/kg/day expressed as mean survival of treated mice (T) to untreated (C) was reported. The format is functional, Mus musculus.
Series [13] concerns L1210. Briefly: Antitumor activity against leukemia L1210 cells at 6.3 mg/kg/day expressed as mean survival of treated mice (T) to untreated (C) was reported. The series is classed as functional, Mus musculus.
Series [14] deals with L1210. The series is described as follows: Antitumor activity against leukemia L1210 cells at 12.5 mg/kg/day expressed as Number of mice died for toxicity to number of treated mice; 0/10 mice. The format is functional, Mus musculus.
The test system of series [15] is L1210. The series is described as follows: Antitumor activity against leukemia L1210 cells at 6.3 mg/kg/day expressed as Number of mice died for toxicity to number of treated mice; 0/10 mice. The format is functional, Mus musculus.
Series [16] has as its system Mus musculus. The series is described as follows: Antitumor activity against leukemia P388/DX cells at 12.5 mg/kg/day expressed as toxic deaths in mice was reported; 0/10 mice. The series is classed as functional. Summed up:
(§8)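 BDF1 mice given 10^6 doxorubicin-resistant P388 cells ip; the line was kept by weekly ip passage with doxorubicin. Compound was dissolved in distilled water just before use and given ip daily for 7 days from 24 h post-inoculation; 10 mice per dose. %T/C = median survival of treated/control ×100, with 125 significant. Toxicity was judged by autopsy (spleen and liver shrinkage).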

Series [17] deals with Mus musculus. The series is described as follows: Antitumor activity against leukemia P388/DX cells at 3.1 mg/kg/day expressed as toxic deaths in mice was reported; 0/10 mice. The format is functional. Summed up:
as §8

Series [18] concerns Mus musculus. Briefly: Antitumor activity against leukemia P388/DX cells at 6.3 mg/kg/day expressed as toxic deaths in mice was reported; 0/10 mice. The series is classed as functional. In outline: as §8
Series [19] relates to Mus musculus. The series is described as follows: Antitumor activity against leukemia P388/DX cells at 3.1 mg/kg/day expressed as mean survival of treated mice (T) to untreated (C) was reported. The format is functional. In outline:
as §8

Series [20] deals with Mus musculus. Briefly: Antitumor activity against leukemia P388/DX cells at 6.3 mg/kg/day expressed as mean survival of treated mice (T) to untreated (C) was reported. The format is functional. In outline: as §8
Series [21] concerns Mus musculus. Briefly: Antitumor activity against leukemia P388/DX cells at 12.5 mg/kg/day expressed as mean survival of treated mice (T) to untreated (C) was reported. The series is classed as functional. Summed up:
as §8

For series [22], the system named is L1210. The series is described as follows: Antitumor activity against leukemia L1210 cells at 25.0 mg/kg/day expressed as Number of mice died for toxicity to number of treated mice; 6/10 mice. The series is classed as organism-based. The settings on record: mouse, in vivo.
Series [23] concerns L1210. Briefly: Antitumor activity against leukemia L1210 cells at 150.0 mg/kg/day expressed as Number of mice died for toxicity to number of treated mice; 0/10 mice. The series is classed as functional, Mus musculus.
Series [24] deals with L1210. Briefly: Antitumor activity against leukemia L1210 cells at 75.0 mg/kg/day expressed as Number of mice died for toxicity to number of treated mice; 0/10 mice. The series is classed as functional, Mus musculus.
For series [25], the system named is L1210. The series is described as follows: Antitumor activity against leukemia L1210 cells at 150.0 mg/kg/day expressed as mean survival of treated mice (T) to untreated (C) was reported. The format is functional, Mus musculus.
The test system of series [26] is L1210. The series is described as follows: Antitumor activity against leukemia L1210 cells at 75.0 mg/kg/day expressed as mean survival of treated mice (T) compared to untreated (C) was reported. The series is classed as functional, Mus musculus.
Series [27] relates to Mus musculus. The series is described as follows: Antitumor activity against leukemia P388/DX cells at 100.0 mg/kg/day expressed as toxic deaths in mice was reported; 0/10 mice. The format is functional. Summed up:
(§9)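 BDF1 mice given 10^6 doxorubicin-resistant P388 cells ip. Compound was dissolved in distilled water just before use and given ip daily for 9 days from 24 h post-inoculation. %T/C = median survival of treated/control ×100, with 125 significant. Toxic deaths were judged by gross autopsy, mainly from reduced spleen and liver size.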

Series [28] has as its system Mus musculus. The series is described as follows: Antitumor activity against leukemia P388/DX cells at 150.0 mg/kg/day expressed as mean survival of treated mice (T) to untreated (C) was reported. The format is functional. Summed up:
as §9

Series [29] relates to Mus musculus. The series is described as follows: Antitumor activity against leukemia P388/DX cells at 300.0 mg/kg/day expressed as mean survival of treated mice (T) to untreated (C) was reported. The series is classed as functional. Summed up:
as §9

For series [30], the system named is Mus musculus. The series is described as follows: Antitumor activity against leukemia P388/DX cells at 100.0 mg/kg/day expressed as mean survival of treated mice (T) to untreated (C) was reported. The series is classed as functional. Summed up:
as §9

The test system of series [31] is Mus musculus. Briefly: Antitumor activity against leukemia P388/DX cells at 150.0 mg/kg/day expressed as toxic deaths in mice was reported; 2/20 mice. The settings on record: in vivo.
Series [32] deals with Mus musculus. Briefly: Antitumor activity against leukemia P388/DX cells at 300.0 mg/kg/day expressed as toxic deaths in mice was reported; 8/20 mice. The settings on record: in vivo.

Molecules are shown by their SMILES.

For the molecule `O=c1[nH]cc(F)c(=O)[nH]1` [FLUOROURACIL], the IC50 with HeLa [1] is 800 nM; with KB [2], 2000 nM; in the series with KB [3], 13.8 µM; in the series on L1210 [4] it was 400 nM; in the series listed under Mus musculus [5], 100 nM; with P388 [6] it was 300 nM. The IC50 in the series on HeLa [7] came to 6.1 µM.
In the case of `Nc1ncnc2c1ncn2[C@@H]1O[C@H](CO)[C@@H](O)[C@H]1O` [ADENOSINE], the IC50 in the series on HeLa [1] was 27700 nM; in the series on KB [2] it was 25400 nM; with KB [3], 89.8 µM; in the series with L1210 [8] it was 23.6 µM; in the series listed under Mus musculus [9], 10.8 µM; in the series on P388 [10], 12.7 µM. In addition, the IC50 in the series on HeLa [7] was determined as 46 µM.
Regarding `Nc1ccnc2c1ncn2[C@@H]1O[C@H](CO)[C@@H](O)[C@H]1O`, the IC50 in the series with HeLa [1] came out at 1200 nM; in the series with KB [2] it was 600 nM; with KB [3], 0.3 µM; in the series on L1210 [8] it was 1.8 µM; in the series listed under Mus musculus [9], 0.4 µM; with P388 [10], 1.1 µM. The IC50 with HeLa [7] is 1.2 µM. Also, the T/C worked out at 113% with L1210 [11]; 88% with L1210 [12]; 100% in the series on L1210 [13]; 106% in the series with Mus musculus [19]; 106% in the series on Mus musculus [20]; 111% with Mus musculus [21]. Further, the Activity in the series with L1210 [14] turned out to be 0; in the series on L1210 [15] it was 0; in the series with Mus musculus [16], 0; in the series with Mus musculus [17] it was 0; in the series on Mus musculus [18], 0; in the series with L1210 [22] it was 6.
For the molecule `O=[N+]([O-])c1ccnc2c1ncn2C1O[C@H](CO)[C@@H](O)[C@H]1O` (some centres not stated), the IC50 in the series with HeLa [1] came to 27000 nM; in the series on KB [2] it was 13100 nM; with KB [3] it was 33.8 µM; in the series with L1210 [8], 11.8 µM; in the series filed under Mus musculus [9] it was 8.1 µM; in the series on P388 [10], 12.5 µM. For the same molecule, the IC50 in the series on HeLa [7] is 64.1 µM. Besides, the Activity was 0 with L1210 [23]; 0 with L1210 [24]; 0 in the series on Mus musculus [27]; 2 in the series on Mus musculus [31]; 8 in the series on Mus musculus [32]. Moreover, the T/C with L1210 [25] is reported as 106%; with L1210 [26], 106%; in the series on Mus musculus [28], 97%; with Mus musculus [29] it was 22%; with Mus musculus [30], 95%.
Take `Nc1ccn([C@@H]2O[C@H](CO)[C@@H](O)[C@@H]2O)c(=O)n1` [CYTARABINE]: the IC50 in the series with HeLa [1] was determined as 100 nM; in the series on KB [2], 1100 nM; with KB [3], 1 µM; in the series with L1210 [8], 0.02 µM; in the series listed under Mus musculus [9] it was 0.01 µM; in the series on P388 [10], 0.02 µM. Besides, in the series on HeLa [7], the IC50 stood at 0.6 µM.

These data come from ChEMBL document CHEMBL1123889, “Improved synthesis and antitumor activity of 1-deazaadenosine” (J Med Chem, 1987).
